Measurements: ChEMBL document CHEMBL2321767, “Synthesis and anticonvulsant activity of bioisosteres of trimethadione, N-derivative-1,2,3-oxathiazolidine-4-one-2,2-dioxides from α-hydroxyamides” (Bioorg Med Chem, 2013)
Active and inactive are the calls of the source.

Columns and labels:
Mus musculus [1] = assay: Anticonvulsant activity in Swiss albino mouse assessed as protection against scPTZ-induced tonic-clonic seizures at 100 mg/kg, ip measured after 4 hrs relative to control; type: functional, organism-based; parameters: dose 100 mg/kg
Outline: (§1)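 Adult male Swiss albino mice (18–25 g) given test substance ip at 30 or 100 mg/kg in 30% PEG 400/10% water. At 0.5 or 4 h, PTZ 85 mg/kg sc (0.5% in 0.9% saline) into the posterior midline. Mice observed 30 min. Protection means no threshold seizure, i.e. no clonic spasm lasting ≥5 s. Scored as protected/tested, 2 mice per group.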

Mus musculus [2] = assay: Neurotoxicity against Swiss albino mouse at 30 mg/kg, ip measured after 4 hrs by rotarod test; type: toxicity, organism-based; parameters: dose 30 mg/kg, route intraperitoneal; conditions: in vivo
Outline: (§2)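 Male Swiss albino mice (18–25 g) dosed ip at 30 or 100 mg/kg in 30% PEG 400/10% water. Minimal neurotoxicity checked on the rotarod 0.5 and 4 h after dosing, as failure to keep balance on the rotating rod. Reported as affected/tested, 5 mice per group.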

Mus musculus [3] = assay: Anticonvulsant activity in Swiss albino mouse assessed as protection against maximal electric shock-induced tonic-clonic seizures at 30 mg/kg, ip measured after 4 hrs relative to control; type: functional
Outline: (§3)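 Adult male Swiss albino mice (18–25 g) dosed ip with 30 or 100 mg/kg in 30% PEG 400/10% water, 0.01 mL/g. MES tested 0.5 and 4 h later: electroshock via ear clips. Protection means no hind-limb tonic extension. Result reported as mice protected out of mice tested (3 per group).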

Mus musculus [4] = assay: Neurotoxicity against Swiss albino mouse at 100 mg/kg, ip measured after 4 hrs by rotarod test; type: toxicity, organism-based; parameters: dose 100 mg/kg, route intraperitoneal; conditions: in vivo; outline: as §2
Mus musculus [5] = assay: Neurotoxicity against Swiss albino mouse at 100 mg/kg, ip measured after 0.5 hrs by rotarod test; type: toxicity, organism-based; parameters: dose 100 mg/kg, route intraperitoneal; conditions: in vivo; outline: as §2
Mus musculus [6] = assay: Anticonvulsant activity in Swiss albino mouse assessed as protection against scPTZ-induced tonic-clonic seizures at 30 mg/kg, ip measured after 0.5 hrs relative to control; type: functional, organism-based; parameters: dose 30 mg/kg; outline: as §1
Mus musculus [7] = assay: Anticonvulsant activity in Swiss albino mouse assessed as protection against maximal electric shock-induced tonic-clonic seizures at 100 mg/kg, ip measured after 4 hrs relative to control; type: functional, organism-based; parameters: dose 100 mg/kg; outline: as §3
Mus musculus [8] = assay: Neurotoxicity against Swiss albino mouse at 30 mg/kg, ip measured after 0.5 hrs by rotarod test; type: toxicity, organism-based; parameters: dose 30 mg/kg, route intraperitoneal; conditions: in vivo; outline: as §2
Mus musculus [9] = assay: Anticonvulsant activity in Swiss albino mouse assessed as protection against scPTZ-induced tonic-clonic seizures at 100 mg/kg, ip measured after 0.5 hrs relative to control; type: functional, organism-based; parameters: dose 100 mg/kg; outline: as §1
Mus musculus [10] = assay: Anticonvulsant activity in Swiss albino mouse assessed as protection against scPTZ-induced tonic-clonic seizures at 30 mg/kg, ip measured after 4 hrs relative to control; type: functional, organism-based; parameters: dose 30 mg/kg; outline: as §1
Mus musculus [11] = assay: Anticonvulsant activity in Swiss albino mouse assessed as protection against maximal electric shock-induced tonic-clonic seizures at 100 mg/kg, ip measured after 0.5 hrs relative to control; type: functional; outline: as §3
Mus musculus [12] = assay: Anticonvulsant activity in Swiss albino mouse assessed as protection against maximal electric shock-induced tonic-clonic seizures at 30 mg/kg, ip measured after 0.5 hrs relative to control; type: functional, organism-based; parameters: dose 30 mg/kg; outline: as §3
Mus musculus [13] = assay: Toxicity against Swiss albino mouse assessed as mortality at 30 to 100 mg/kg, ip; type: organism-based; parameters: dose 30-100 mg/kg, route intraperitoneal; conditions: in vivo
Outline: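 Adult male Swiss albino mice (18–25 g; 12 h light/dark cycle, free food and water) were dosed ip at 30 and 100 mg/kg in 30% PEG 400 and 10% water, 0.01 mL/g body weight. Testing was at 0.5 and 4 h in the MES, scPTZ and RotoRod assays, with deaths recorded during these assays.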

Mus musculus [14] = species on record: Mus musculus; assay: Ratio of valproic acid ED50 to compound ED50 for protection against maximal electric shock-induced tonic-clonic seizures in Swiss albino mouse; type: functional
Mus musculus [15] = assay: Anticonvulsant activity in ip dosed Swiss albino mouse assessed as time of maximal protection against maximal electric shock-induced tonic-clonic seizures; type: functional
Outline: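 Ip-dosed male Swiss albino mice (vehicle 30% PEG 400/10% water) tested in the MES test (ear-clip electroshock, endpoint abolition of hind-limb tonic extension) at several times after dosing. The maximal time effect is the time of peak protection.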

Mus musculus [16] = species on record: Mus musculus; assay: Ratio of trimathadione ED50 to compound ED50 for protection against maximal electric shock-induced tonic-clonic seizures in Swiss albino mouse; type: functional
Mus musculus [17] = species on record: Mus musculus; assay: Ratio of phenytoin ED50 to compound ED50 for protection against maximal electric shock-induced tonic-clonic seizures in Swiss albino mouse; type: functional
Mus musculus [18] = assay: Anticonvulsant activity in ip dosed Swiss albino mouse assessed as protection against maximal electric shock-induced tonic-clonic seizures measured up to 4 hrs; type: functional
Outline: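 Male Swiss albino mice given test substances ip in 30% PEG 400/10% water. Various doses, each group of six mice, tested by MES at the maximal time effect. Protection means no hind-limb tonic extension after ear-clip electroshock. ED50 and 95% confidence intervals computed by the Litchfield–Wilcoxon method.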

CCCNC(=O)C(C)(C)O
Activity (Mus musculus [1]): inactive | Activity (Mus musculus [2]): Non-toxic | Activity (Mus musculus [3]; route intraperitoneal): 100% | Activity (Mus musculus [4]): Non-toxic | Activity (Mus musculus [5]): Non-toxic | Activity (Mus musculus [6]): inactive | Activity (Mus musculus [7]): inactive | Activity (Mus musculus [8]): Non-toxic | Activity (Mus musculus [9]): inactive | Activity (Mus musculus [10]): inactive | Activity (Mus musculus [11]): Active | Activity (Mus musculus [12]): Active | Activity (Mus musculus [13]): Non-toxic

CCCCN1C(=O)C(C)(C)OS1(=O)=O
Ratio ED50 (Mus musculus [14]): 4700 | Activity (Mus musculus [1]): Active | Time (Mus musculus [15]): 2 h | Activity (Mus musculus [2]): Non-toxic | Activity (Mus musculus [3]): Active | Ratio ED50 (Mus musculus [16]): 10000 | Ratio ED50 (Mus musculus [17]): 90 | Activity (Mus musculus [4]): Non-toxic | Activity (Mus musculus [5]): Non-toxic | Activity (Mus musculus [6]): Active | Activity (Mus musculus [7]): Active | Activity (Mus musculus [8]): Non-toxic | Activity (Mus musculus [9]): inactive | ED50 (Mus musculus [18]): 0.06 mg/kg | Activity (Mus musculus [10]): Active | Activity (Mus musculus [11]): inactive | Activity (Mus musculus [12]): Active | Activity (Mus musculus [13]): Non-toxic

CC1(C)OS(=O)(=O)N(CCc2ccccc2)C1=O
Activity (Mus musculus [1]): Active | Time (Mus musculus [15]): 2 h | Activity (Mus musculus [2]): Non-toxic | Activity (Mus musculus [3]): Active | Activity (Mus musculus [4]): Non-toxic | Activity (Mus musculus [5]): Non-toxic | Activity (Mus musculus [6]): Active | Activity (Mus musculus [7]): Active | Activity (Mus musculus [8]): Non-toxic | Activity (Mus musculus [9]): Active | ED50 (Mus musculus [18]): 91.1 mg/kg | Activity (Mus musculus [10]): inactive | Activity (Mus musculus [11]): Active | Activity (Mus musculus [12]): Active | Activity (Mus musculus [13]): Non-toxic

CN1C(=O)OC(C)(C)C1=O [TRIMETHADIONE]
Time (Mus musculus [15]): 0.5 h | ED50 (Mus musculus [18]): 627 mg/kg

CC1(C)OS(=O)(=O)N(Cc2ccccc2)C1=O
Ratio ED50 (Mus musculus [14]): 19 | Activity (Mus musculus [1]): inactive | Time (Mus musculus [15]): 4 h | Activity (Mus musculus [2]): Non-toxic | Activity (Mus musculus [3]; route intraperitoneal): 100% | Ratio ED50 (Mus musculus [16]): 40 | Activity (Mus musculus [4]): Non-toxic | Activity (Mus musculus [5]): Non-toxic | Activity (Mus musculus [6]): inactive | Activity (Mus musculus [7]): Active | Activity (Mus musculus [8]): Non-toxic | Activity (Mus musculus [9]): Active | ED50 (Mus musculus [18]): 15.1 mg/kg | Activity (Mus musculus [10]): inactive | Activity (Mus musculus [11]): Active | Activity (Mus musculus [12]): Active | Activity (Mus musculus [13]): Non-toxic

CCCCNC(=O)C(O)(c1ccccc1)c1ccccc1
Activity (Mus musculus [1]): inactive | Activity (Mus musculus [2]): Non-toxic | Activity (Mus musculus [3]; route intraperitoneal): 100% | Activity (Mus musculus [4]): Non-toxic | Activity (Mus musculus [5]): Non-toxic | Activity (Mus musculus [6]): inactive | Activity (Mus musculus [7]): Active | Activity (Mus musculus [8]): Non-toxic | Activity (Mus musculus [9]): inactive | Activity (Mus musculus [10]): inactive | Activity (Mus musculus [11]; route intraperitoneal): 100% | Activity (Mus musculus [12]): Active | Activity (Mus musculus [13]): Non-toxic

CCCCNC(=O)C(C)(C)O
Activity (Mus musculus [1]): Active | Time (Mus musculus [15]): 6 h | Activity (Mus musculus [2]): Non-toxic | Activity (Mus musculus [3]): Active | Activity (Mus musculus [4]): Non-toxic | Activity (Mus musculus [5]): Non-toxic | Activity (Mus musculus [6]): Active | Activity (Mus musculus [7]): Active | Activity (Mus musculus [8]): Non-toxic | Activity (Mus musculus [9]): inactive | ED50 (Mus musculus [18]): 44.6 mg/kg | Activity (Mus musculus [10]): Active | Activity (Mus musculus [11]; route intraperitoneal): 100% | Activity (Mus musculus [12]): inactive | Activity (Mus musculus [13]): Non-toxic

CC(C)(O)C(=O)NCc1ccccc1
Ratio ED50 (Mus musculus [14]): 30 | Activity (Mus musculus [1]): Active | Time (Mus musculus [15]): 0.25 h | Activity (Mus musculus [2]): Non-toxic | Activity (Mus musculus [3]): Active | Activity (Mus musculus [4]): Non-toxic | Activity (Mus musculus [5]): Non-toxic | Activity (Mus musculus [6]): Active | Activity (Mus musculus [7]): inactive | Activity (Mus musculus [8]): Non-toxic | Activity (Mus musculus [9]): Active | ED50 (Mus musculus [18]): 9.1 mg/kg | Activity (Mus musculus [10]): inactive | Activity (Mus musculus [11]; route intraperitoneal): 100% | Activity (Mus musculus [12]): Active | Activity (Mus musculus [13]): Non-toxic

O=C1NC(=O)C(c2ccccc2)(c2ccccc2)N1 [PHENYTOIN]
Time (Mus musculus [15]): 1 h | ED50 (Mus musculus [18]): 5.54 mg/kg

CC(C)(O)C(=O)NC1CCCCC1
Activity (Mus musculus [1]): inactive | Time (Mus musculus [15]): 0.5 h | Activity (Mus musculus [2]): Non-toxic | Activity (Mus musculus [3]; route intraperitoneal): 100% | Activity (Mus musculus [4]): Non-toxic | Activity (Mus musculus [5]): Non-toxic | Activity (Mus musculus [6]): inactive | Activity (Mus musculus [7]): Active | Activity (Mus musculus [8]): Non-toxic | Activity (Mus musculus [9]): inactive | ED50 (Mus musculus [18]): 25.2 mg/kg | Activity (Mus musculus [10]): inactive | Activity (Mus musculus [11]; route intraperitoneal): 100% | Activity (Mus musculus [12]): Active | Activity (Mus musculus [13]): Non-toxic

CCCN1C(=O)C(C)(C)OS1(=O)=O
Activity (Mus musculus [1]): inactive | Activity (Mus musculus [2]): Non-toxic | Activity (Mus musculus [3]): inactive | Activity (Mus musculus [4]): Non-toxic | Activity (Mus musculus [5]): Non-toxic | Activity (Mus musculus [6]): inactive | Activity (Mus musculus [7]): Active | Activity (Mus musculus [8]): Non-toxic | Activity (Mus musculus [9]): inactive | Activity (Mus musculus [10]): inactive | Activity (Mus musculus [11]): Active | Activity (Mus musculus [12]): Active | Activity (Mus musculus [13]): Non-toxic

CC(C)(O)C(=O)NCCc1ccccc1
Activity (Mus musculus [1]): Active | Time (Mus musculus [15]): 1 h | Activity (Mus musculus [2]): Non-toxic | Activity (Mus musculus [3]): Active | Activity (Mus musculus [4]): Non-toxic | Activity (Mus musculus [5]): Non-toxic | Activity (Mus musculus [6]): inactive | Activity (Mus musculus [7]): Active | Activity (Mus musculus [8]): Non-toxic | Activity (Mus musculus [9]): Active | ED50 (Mus musculus [18]): 53.9 mg/kg | Activity (Mus musculus [10]): inactive | Activity (Mus musculus [11]; route intraperitoneal): 100% | Activity (Mus musculus [12]): Active | Activity (Mus musculus [13]): Non-toxic
